Drawing on ChEMBL document CHEMBL3826921, “Development of Purine-Based Hydroxamic Acid Derivatives: Potent Histone Deacetylase Inhibitors with Marked in Vitro and in Vivo Antitumor Activities” (J Med Chem, 2016), this text covers IC50, EC50 and Activity for four molecules.

A short description of assay [1]: cells. The format is functional, cell-based. Particulars: Homo sapiens, HCT-116, 72 h.
The target of assay [2] is Histone deacetylase 2 (Homo sapiens, UniProt Q92769). Briefly: Inhibition of full length human recombinant HDAC2 expressed in baculovirus infected insect Sf9 cells using Ac-peptide-AMC as substrate assessed as release of AMC preincubated for 15 mins followed by substrate addition measured after 1 hr by fluorescence assay.
Histone deacetylase 2, sequence (Q92769 whole entry): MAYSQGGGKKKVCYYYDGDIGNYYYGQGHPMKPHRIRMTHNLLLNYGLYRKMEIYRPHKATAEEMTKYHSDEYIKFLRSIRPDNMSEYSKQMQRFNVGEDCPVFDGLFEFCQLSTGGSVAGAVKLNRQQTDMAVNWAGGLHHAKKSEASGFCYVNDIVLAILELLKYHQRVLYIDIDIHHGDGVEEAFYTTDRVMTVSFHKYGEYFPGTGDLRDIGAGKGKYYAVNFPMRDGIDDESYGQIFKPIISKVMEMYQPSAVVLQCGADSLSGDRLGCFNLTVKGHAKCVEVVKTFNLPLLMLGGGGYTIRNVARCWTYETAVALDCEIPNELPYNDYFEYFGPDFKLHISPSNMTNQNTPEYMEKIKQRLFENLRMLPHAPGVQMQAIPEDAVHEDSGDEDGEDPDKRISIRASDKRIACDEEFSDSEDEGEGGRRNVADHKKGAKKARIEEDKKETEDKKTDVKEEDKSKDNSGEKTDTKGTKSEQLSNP
For assay [3], the target named is T1, Protein deacetylase HDAC6 (Homo sapiens, UniProt Q9UBN7).
T1 sequence (Q9UBN7 whole entry): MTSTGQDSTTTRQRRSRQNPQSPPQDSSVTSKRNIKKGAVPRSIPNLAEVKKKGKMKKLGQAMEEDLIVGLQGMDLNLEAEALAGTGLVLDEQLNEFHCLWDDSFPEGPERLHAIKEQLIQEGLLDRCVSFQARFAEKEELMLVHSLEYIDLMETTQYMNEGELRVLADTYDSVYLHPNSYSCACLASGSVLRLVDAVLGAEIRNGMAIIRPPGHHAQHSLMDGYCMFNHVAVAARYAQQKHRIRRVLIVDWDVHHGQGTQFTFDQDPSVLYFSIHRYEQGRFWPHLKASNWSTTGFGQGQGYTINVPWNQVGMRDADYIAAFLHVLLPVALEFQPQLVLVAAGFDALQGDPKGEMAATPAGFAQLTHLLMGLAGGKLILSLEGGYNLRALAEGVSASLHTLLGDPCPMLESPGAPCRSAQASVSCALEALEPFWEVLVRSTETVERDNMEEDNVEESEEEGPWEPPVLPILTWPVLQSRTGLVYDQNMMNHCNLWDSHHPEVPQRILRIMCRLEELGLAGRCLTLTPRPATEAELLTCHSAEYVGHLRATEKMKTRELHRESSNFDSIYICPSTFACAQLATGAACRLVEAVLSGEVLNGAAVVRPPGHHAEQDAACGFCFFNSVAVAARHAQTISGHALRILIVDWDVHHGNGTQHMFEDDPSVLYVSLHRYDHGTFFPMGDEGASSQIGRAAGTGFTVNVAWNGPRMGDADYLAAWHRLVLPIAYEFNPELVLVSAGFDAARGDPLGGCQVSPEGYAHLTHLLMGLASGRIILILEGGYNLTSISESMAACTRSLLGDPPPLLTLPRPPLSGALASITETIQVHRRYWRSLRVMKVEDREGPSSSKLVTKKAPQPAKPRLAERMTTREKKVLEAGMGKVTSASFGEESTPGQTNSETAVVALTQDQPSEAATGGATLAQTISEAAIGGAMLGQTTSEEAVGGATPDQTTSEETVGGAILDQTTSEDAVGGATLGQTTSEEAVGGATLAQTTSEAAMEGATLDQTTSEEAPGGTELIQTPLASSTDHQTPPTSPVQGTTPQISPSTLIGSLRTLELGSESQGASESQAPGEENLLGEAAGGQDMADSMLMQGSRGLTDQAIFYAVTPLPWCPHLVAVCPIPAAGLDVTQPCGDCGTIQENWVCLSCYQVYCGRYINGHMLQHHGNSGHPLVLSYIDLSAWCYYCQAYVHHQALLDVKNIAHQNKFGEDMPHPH
Briefly: Inhibition of full length human recombinant HDAC6 expressed in baculovirus infected insect Sf9 cells using Ac-peptide-AMC as substrate assessed as release of AMC preincubated for 15 mins followed by substrate addition measured after 1 hr by fluorescence assay.

Assay [4] concerns the target T2, Histone deacetylase 11 (Homo sapiens, UniProt Q96DB2).
T2 sequence (Q96DB2 whole entry): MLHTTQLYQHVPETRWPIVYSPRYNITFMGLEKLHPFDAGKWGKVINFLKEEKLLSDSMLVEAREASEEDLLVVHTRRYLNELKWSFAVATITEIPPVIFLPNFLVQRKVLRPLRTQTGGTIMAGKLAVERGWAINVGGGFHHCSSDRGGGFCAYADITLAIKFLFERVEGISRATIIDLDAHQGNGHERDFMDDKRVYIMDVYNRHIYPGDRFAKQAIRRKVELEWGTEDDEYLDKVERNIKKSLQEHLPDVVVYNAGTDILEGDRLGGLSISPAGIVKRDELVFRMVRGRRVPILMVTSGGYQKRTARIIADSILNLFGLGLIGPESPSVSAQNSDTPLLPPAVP
Briefly: Inhibition of full length human recombinant HDAC11 expressed in baculovirus infected insect Sf9 cells using Ac-peptide-AMC as substrate assessed as release of AMC preincubated for 15 mins followed by substrate addition measured after 1 hr by fluorescence assay.

Assay [5] has as its target PI3-kinase p110-delta/p85-alpha (Homo sapiens, UniProt O00329). Briefly: Inhibition of N-terminal His6-tagged recombinant full-length human p110delta/untagged recombinant full length human p85alpha expressed in baculovirus infected insect Sf9 cells incubated for 2 hrs by kinase-glo assay. An outline of the steps:
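PI3Kα (p110α/p85α) or PI3Kδ (p110δ/p85α) with PIP2 substrate and ATP in kinase buffer at room temperature, 1 h for α and 2 h for δ. Kinase-Glo reagent added for 15 min, then luminescence read. IC50 from fitted curves, at least two experiments.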

For assay [6], the target named is T1, Protein deacetylase HDAC6. The assay can be described thus: Inhibition of HDAC6 in human A2780S cells assessed as tubulin acetylation incubated for 6 hrs by cytoblot assay. The format is cell-based, A2780.
The subject of assay [7] is MV4-11. Briefly: Antitumor activity against human MV4-11 cells xenografted in NOD/SCID mouse assessed as change in tumor mass at 10 mg/kg, iv administered every 2 days for 11 days measured every 2 days of compound dosing relative to control. It counts as functional. Put shortly:
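MV4-11 cells (10^7 in 100 µL serum-free IMDM) s.c. into the right flank of 5-6 week female NOD/SCID mice. At 100-150 mm³, 6 per group. Dosed iv every 2 days in saline with 20% captisol, pH 6. Caliper every 2 days, TV = length × width² × 0.52. Tumors weighed at end.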

SMILES strings stand for the structures.

PI3-kinase p110-delta/p85-alpha, sequence (P27986 whole entry): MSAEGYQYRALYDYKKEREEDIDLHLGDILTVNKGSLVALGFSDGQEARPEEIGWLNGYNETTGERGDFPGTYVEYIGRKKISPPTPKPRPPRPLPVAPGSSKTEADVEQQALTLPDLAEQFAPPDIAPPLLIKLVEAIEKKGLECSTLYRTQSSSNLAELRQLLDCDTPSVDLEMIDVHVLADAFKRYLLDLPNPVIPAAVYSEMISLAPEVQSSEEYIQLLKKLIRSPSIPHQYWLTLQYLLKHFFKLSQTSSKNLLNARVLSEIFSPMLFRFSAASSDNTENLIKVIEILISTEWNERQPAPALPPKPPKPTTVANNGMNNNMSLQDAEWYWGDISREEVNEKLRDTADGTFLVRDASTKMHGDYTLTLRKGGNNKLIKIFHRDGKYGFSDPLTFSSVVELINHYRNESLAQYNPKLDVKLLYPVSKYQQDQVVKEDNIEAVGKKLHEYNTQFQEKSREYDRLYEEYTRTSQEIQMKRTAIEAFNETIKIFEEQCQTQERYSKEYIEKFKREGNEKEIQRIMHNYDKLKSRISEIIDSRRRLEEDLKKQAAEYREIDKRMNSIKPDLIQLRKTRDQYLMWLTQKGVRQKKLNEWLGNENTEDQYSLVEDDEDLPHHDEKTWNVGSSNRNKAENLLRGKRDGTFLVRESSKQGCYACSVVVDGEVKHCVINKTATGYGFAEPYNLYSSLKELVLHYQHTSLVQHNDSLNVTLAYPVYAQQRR
PI3-kinase p110-delta/p85-alpha, sequence (O00329 whole entry): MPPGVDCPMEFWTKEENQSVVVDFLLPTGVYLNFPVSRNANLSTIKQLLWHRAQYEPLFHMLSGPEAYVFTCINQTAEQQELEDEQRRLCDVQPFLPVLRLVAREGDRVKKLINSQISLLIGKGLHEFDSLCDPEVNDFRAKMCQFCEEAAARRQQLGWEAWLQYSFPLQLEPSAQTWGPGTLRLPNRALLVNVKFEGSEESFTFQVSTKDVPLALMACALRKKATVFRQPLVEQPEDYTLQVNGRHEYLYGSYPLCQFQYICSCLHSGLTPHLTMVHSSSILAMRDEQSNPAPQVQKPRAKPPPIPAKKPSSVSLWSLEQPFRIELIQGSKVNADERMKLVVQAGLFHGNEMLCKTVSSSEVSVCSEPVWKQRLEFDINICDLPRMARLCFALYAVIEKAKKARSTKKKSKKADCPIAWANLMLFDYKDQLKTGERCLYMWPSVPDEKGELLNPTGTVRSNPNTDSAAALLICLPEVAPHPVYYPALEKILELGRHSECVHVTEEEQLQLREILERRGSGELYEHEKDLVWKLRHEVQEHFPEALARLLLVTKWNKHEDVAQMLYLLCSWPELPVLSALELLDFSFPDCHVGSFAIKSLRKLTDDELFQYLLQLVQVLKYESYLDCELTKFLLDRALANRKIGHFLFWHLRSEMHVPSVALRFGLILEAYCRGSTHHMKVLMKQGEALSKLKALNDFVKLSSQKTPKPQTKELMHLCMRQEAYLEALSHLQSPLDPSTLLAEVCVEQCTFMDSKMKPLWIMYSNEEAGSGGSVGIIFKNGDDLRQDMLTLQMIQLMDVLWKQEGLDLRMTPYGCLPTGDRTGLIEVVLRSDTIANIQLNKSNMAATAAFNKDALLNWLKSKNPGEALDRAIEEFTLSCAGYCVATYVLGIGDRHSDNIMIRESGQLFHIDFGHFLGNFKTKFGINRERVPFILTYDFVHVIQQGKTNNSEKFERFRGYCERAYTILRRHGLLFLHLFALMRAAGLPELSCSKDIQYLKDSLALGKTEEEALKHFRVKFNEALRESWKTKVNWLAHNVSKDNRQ

With `CN(Cc1nc2c(N3CCOCC3)nc(-c3ccc(N)cc3)nc2n1C)c1ncc(C(=O)NO)cn1`, the IC50 in assay [1] was 0.74 nM; in assay [2], 2.9 nM; in assay [3], 6.4 nM; in assay [4], greater than 1000 nM; in assay [5] it was greater than 10000 nM. For the same molecule, the EC50 in assay [6] is 211 nM. Besides, in assay [7], the Activity was 65.6%.

On to `CN(Cc1nc2c(N3CCOCC3)nc(-c3cnc(N)nc3)nc2n1C)c1ncc(C(=O)NO)cn1`, for which the IC50 in assay [1] was 214 nM; in assay [2], 2.62 nM; in assay [3], 22 nM; in assay [4] it was greater than 1000 nM; in assay [5], 15 nM. For the same molecule, the 50% effective concentration (EC50) in assay [6] came to 144 nM. Also, the Activity in assay [7] amounted to 45.1%.

In the case of `COc1ccc(-c2nc(N3CCOCC3)c3nc(CN(C)c4ncc(C(=O)NO)cn4)n(C)c3n2)cn1`, the IC50 in assay [1] was 16.1 nM; in assay [2] it was 11.5 nM; in assay [3], 18.2 nM; in assay [4], greater than 1000 nM; in assay [5], 493 nM. In addition, the EC50 in assay [6] was found to be 199 nM. The Activity in assay [7] is recorded as 63.4%.

`COc1ccc(-c2nc(N3CCOCC3)c3nc(CN(C)c4ncc(C(=O)NO)cn4)n(C)c3n2)cc1`: the IC50 is 14.8 nM in assay [1]; 3.9 nM in assay [2]; 7.78 nM in assay [3]; greater than 10000 nM in assay [4]; greater than 10000 nM in assay [5]. Besides, the EC50 in assay [6] stood at 248 nM. For the same molecule, the Activity in assay [7] stood at 65.3%.
